≈ marks a conversion by molar mass, not a printed value. Calls of active or inactive are those of the source. The rule behind the calls is not given here.
Assays:
Streptococcus pneumoniae [1] = test: Reduction of pneumolysin production in Streptococcus pneumoniae NMU112 lysates at 5 ug/mL after 12 hrs by Western blot relative to control; type: functional, organism-based
How it was run: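 NMU112 at 5 × 10⁷ CFU/ml in THY cultured with macrolide at 37°C for 12 h, then whole-cell sonicated lysates run on SDS-PAGE and immunoblotted for pneumolysin. Band densitometry as mean % of drug-free culture; two cultures per dose per experiment, three experiments.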

Streptococcus pneumoniae [2] = test: Antimicrobial activity against Streptococcus pneumoniae NMU605; type: functional
How it was run: (§1)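 Broth microdilution MIC (NCCLS method) in Mueller-Hinton broth with 3% lysed horse blood; clinical isolates NMU605 (serotype 3) and NMUP45 (serotype 4).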

Streptococcus pneumoniae [3] = test: Antimicrobial activity against drug-resistant Streptococcus pneumoniae NMU112 infected CBA/J mouse assessed as median survival time at 10 mg/kg, po relative to control; type: functional
How it was run: (§2)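 Male CBA/J mice, 3-4 weeks old, 28-30 g. Macrolide given by oral gavage in saline for 3 days; RXM, ERY and CLR twice daily at 12-h intervals, AZM once daily. Saline controls. 24 h after the last dose, mice were infected intratracheally with 5 × 10⁴ CFU NMU112 (erm(B)/mef(A)). Kaplan-Meier survival and median survival time, log rank test; 10 mice per group per experiment.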

Streptococcus pneumoniae [4] = test: Antimicrobial activity against Streptococcus pneumoniae NMU112 infected in po dosed CBA/J mouse assessed as delaying in development of bacteremia […]; type: functional, organism-based
Streptococcus pneumoniae [5] = test: Inhibition of pneumococcal surface protein A production in Streptococcus pneumoniae NMU112 lysates at 5 ug/mL after 12 hrs by Western blot relative to control; type: functional, organism-based
How it was run: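 Strain NMU112 (5 × 10⁷ CFU/ml in THY) cultured 12 h at 37°C with drug. Sonicated whole-cell lysates run on SDS-PAGE and Western blotted; bands measured by densitometry as % of drug-free culture. Two cultures per dose, three experiments (n = 5–6).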

Streptococcus pneumoniae [6] = test: Antimicrobial activity against Streptococcus pneumoniae NMU112; type: functional
How it was run: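 Broth microdilution MIC per NCCLS in Mueller-Hinton broth with 3% lysed horse blood.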

Streptococcus pneumoniae [7] = test: Antimicrobial activity against Streptococcus pneumoniae NMUP45; type: functional; how it was run: as §1
Streptococcus pneumoniae [8] = test: Antimicrobial activity against drug-resistant Streptococcus pneumoniae NMU112 infected CBA/J mouse assessed as median survival time at 5 mg/kg, po relative to control; type: functional; how it was run: as §2

Row | SMILES | Activity (Streptococcus pneumoniae [1]) | MIC (Streptococcus pneumoniae [2]) | MST (Streptococcus pneumoniae [3]) | Activity (Streptococcus pneumoniae [4]) | Activity (Streptococcus pneumoniae [5]) | MIC (Streptococcus pneumoniae [6]) | MIC (Streptococcus pneumoniae [7]) | MST (Streptococcus pneumoniae [8])
1 | CC[C@H]1OC(=O)[C@H](C)[C@@H](O[C@H]2C[C@@](C)(OC)[C@@H](O)[C@H](C)O2)[C@H](C)[C@@H](O[C@@H]2O[C@H](C)C[C@H](N(C)C)[C@H]2O)[C@](C)(OC)C[C@@H](C)C(=O)[C@H](C)[C@@H](O)[C@]1(C)O [CLARITHROMYCIN] | Active | 0.03 µg/mL (≈ 0.0401 µM) | 8.45 days | Active | Active | ≥ 256 µg/mL | 2 µg/mL (≈ 2.67 µM) | 6.82 days
2 | CC[C@H]1OC(=O)[C@H](C)[C@@H](O[C@H]2C[C@@](C)(OC)[C@@H](O)[C@H](C)O2)[C@H](C)[C@@H](O[C@@H]2O[C@H](C)C[C@H](N(C)C)[C@H]2O)[C@](C)(O)C[C@@H](C)CN(C)[C@H](C)[C@@H](O)[C@]1(C)O [AZITHROMYCIN] | Active | 0.125 µg/mL (≈ 0.167 µM) | 7.33 days | Active | Active | ≥ 256 µg/mL | – | 5.84 days
